# High-throughput results from PubChem.
# NPY1 pot ag: potentiates or activates human NPY-Y1 receptor. P25929. NPY-Y1 expressing cells, potentiator/agonist activation. activation, % at 3.6 µM. hit rate 0.37% among 220,000; in the data active = activation above about 33%, passing the limit was not always enough;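 also: cells stimulated with NPY at EC10 then isoproterenol at EC100; 0% = low agonist plus stimulus and 100% = saturating agonist plus stimulus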
# Target sequence (P25929 whole entry, looked up): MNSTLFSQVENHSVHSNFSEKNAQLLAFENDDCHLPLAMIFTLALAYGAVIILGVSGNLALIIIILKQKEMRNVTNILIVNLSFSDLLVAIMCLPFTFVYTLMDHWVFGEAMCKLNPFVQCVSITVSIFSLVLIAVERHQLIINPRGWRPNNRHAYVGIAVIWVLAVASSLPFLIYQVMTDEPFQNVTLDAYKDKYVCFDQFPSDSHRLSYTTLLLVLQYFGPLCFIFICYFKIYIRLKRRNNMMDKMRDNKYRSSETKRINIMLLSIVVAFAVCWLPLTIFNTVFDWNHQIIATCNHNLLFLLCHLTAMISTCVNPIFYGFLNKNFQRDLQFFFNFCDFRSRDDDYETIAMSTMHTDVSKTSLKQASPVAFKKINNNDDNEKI
# NPY Y1 blocker: blocks the human neuropeptide Y Y1 receptor; inhibition, % at 3.6 µM; hit rate 1% among 200,000; HEK293-CNG Y1 cells, membrane potential fluorescence; NPY at EC95, then isoproterenol; AID 1040; P25929;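 active = inhibition above the campaign mean inhibition of all tested compounds plus 3 SD, cut at about 20% in these data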;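 also: 0% = DMSO wells given NPY plus isoproterenol and 100% = isoproterenol alone without NPY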
#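 Material: Y1- and CNG-channel-expressing HEK293 cells / Probe or stimulus: NPY 25 nM then isoproterenol 1 µM plus Ro 20-1724 25 µM / Doses: 3.6 µM single dose, DMSO 0.4% / Schedule: compound incubation 1 h at room temperature, readout 45 min post-stimulation / Signal: membrane potential fluorescence / Benchmarks: isoproterenol-only wells as full block versus NPY-plus-isoproterenol wells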
# NPY-Y2 PAM-ag: potentiators or agonists of human neuropeptide Y receptor Y2; P49146; cells expressing NPY-Y2, potentiator/agonist read-out; activation, % at 3.6 µM; hit rate 0.45% among 220,000; AID 1359; in the data active = activation above about 27%;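 also: cells stimulated with NPY near EC25 plus isoproterenol at EC100; 0% = vehicle plus submaximal agonist and 100% = vehicle plus saturating agonist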
# NPY-Y2 antag: NPY-Y2 (human) receptor antagonism; P49146; hit rate 0.99% among 140,000; AID 793; inhibition, % at 2.7 µM; NPY-Y2 expressing cells, antagonist mode; in the data active = inhibition above about 17%;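 also: 0% = vehicle with agonist challenge and 100% = reference antagonist with challenge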
# Wee1 stabilizer: blocks degradation of human Wee1 kinase. AID 1321. P30291. reporter increase, % at 5 µM. HeLa Luc-Wee1K328M stability, luciferase luminescence; 100% = proteasome inhibitor MG132 effect. hit rate 1.2% among 220,000;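 active = activation above the mean of all tested compounds plus 3 SD, set per screening run, cut at about 8.8% in these data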;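 also: cells exposed to compound for 20 h before luminescence read; 0% = DMSO alone and 100% = MG132 at 30 µM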
# Hsp70 activator: switches on Hsp70 transcription; HeLa Hsp70 promoter luciferase reporter, luminescence; scaled: vehicle 0, proteasome-inhibitor control 100%; activation, % at 10 µM; hit rate 0.04% among 200,000; AID 1203;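 active = activation above the mean across all tested compounds plus 3 SD, cutoff set per campaign, cut at about 5.5% in these data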;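 also: 100% = MG132 at 30 µM as the positive control and 0% = DMSO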
# * = called active by the depositor; x = no result shown. This is a sample that favours compounds with a hit; in the whole collection about 3% have one here.
SMILES,NPY1 pot ag,NPY Y1 blocker,NPY-Y2 PAM-ag,NPY-Y2 antag,Wee1 stabilizer,Hsp70 activator
O=C(Cn1nc(C(=O)O)c2ccccc2c1=O)Nc1nc(-c2ccccc2)cs1,-26,x,-37,x,0,x
Cc1ccc(N(CC(=O)NCCc2ccc(F)cc2)S(=O)(=O)c2ccc(Cl)c([N+](=O)[O-])c2)c(C)c1,68*,-8,39*,-5,-1,0
COC(=O)CN1C(c2ccc(OC)cc2)=Nc2ccc(Cl)cc2C1c1ccccc1 (stereo not given),-7,25*,-9,23*,1,0
CCOc1ccccc1OCC(O)CNC (stereo not given),106*,-16,94*,0,5,-1
Cc1ccc(OCC(=O)N/N=C/c2cn(C)c3ccccc23)cc1,9,x,0,x,9.2*,x
COc1ccc(/C=N/NC(=O)c2nc(-c3ccccc3)cc(-c3ccccc3)n2)cc1O,-19,9,-29,11,1,0
Clc1cccc(Nc2nc(-c3ccncc3)cs2)c1,46*,-18,51*,x,4,0
C/C(=N\Nc1ccc(S(=O)(=O)Nc2ccccc2)cc1[N+](=O)[O-])c1ccc(N2CCOCC2)cc1,1,-4,-2,x,0,0
COC(=O)Cn1c(=O)sc2ccccc21,8,-6,9,-3,10*,-1
O=C(c1cc2c(s1)-c1ccccc1OC2)N1CCCC1,42*,4,31*,4,-1,0
COc1ccc(C(=O)OC(C)C(=O)Nc2cc(C(F)(F)F)ccc2Cl)c(OC)c1OC (stereo not given),-55,6,-20,3,6,0
COC(=O)C1C(c2ccccc2)C(C(=O)OCc2ccco2)C1c1ccccc1 (stereo not given),-70,37*,-16,37*,-2,0
Cc1ccc(Sc2ncnc3onc(C)c23)c(C)c1,-12,-2,6,x,9.1*,0
CCSC(=O)N(CC)CC(=O)Nc1c(CC)cccc1CC,-21,16,-4,20*,-1,0
CCOc1ccccc1NC(=O)c1ccccc1-c1nc(-c2ccccc2)no1,-80,25*,-40,18*,-3,0
CCCCCOc1ccc(Br)cc1/C(C)=N/NC1=NCCN1,-46,27*,-21,54*,2,0
Cc1cc(C)nc(NC(=O)/C=C/c2ccc3c(c2)OCO3)c1,6,1,1,2,8.9*,0
CCCCCC(=O)Nc1cc(N(C)C)nc2ccccc12,-10,16,-12,6,-3,0
CC1CCN(c2nc(-c3ccccc3O)nc3ccccc23)CC1,-6,-1,9,0,-2,0
COc1ccccc1/C=C/C(=O)NCC(=O)n1nc(C)cc1C,-2,x,-4,x,-1,x
O=[N+]([O-])c1ccc(O)c(C=Nc2ccc3c(c2)OCO3)c1,-4,x,0,x,0,x
O=C(COc1ccc(Br)cc1Br)NC(=S)Nc1cccc(CO)c1,-10,0,6,3,11*,0
CN(Cc1nccn1C)C(=O)CC1C(=O)NCCN1CC(c1ccccc1)c1ccccc1 (stereo not given),-3,4,8,x,-1,0
Cc1ccc(Nc2c(-c3ccccc3O)nc3ncccn23)cc1,13,x,9,x,2,x
O=C(Cn1c(C(F)(F)F)nc2ccccc21)Nc1ccccc1N1CCOCC1,9,10,-31,1,2,0
SMILES,NPY1 pot ag,NPY Y1 blocker,NPY-Y2 PAM-ag,NPY-Y2 antag,Wee1 stabilizer,Hsp70 activator
COc1cccc(OCCNc2cc(N3CCCCC3)ccc2[N+](=O)[O-])c1,-36,6,-3,5,-2,0
CC(C)NS(=O)(=O)c1ccc(CCC(=O)NCc2ccncc2)cc1,5,-2,4,x,9.5*,0
CCC(C)(C)n1nnnc1C(c1cc(OC)ccc1OC)N1CCN(Cc2ccccc2)CC1 (stereo not given),-1,20*,-12,x,0,0
CCN(CC)c1ccc(/C=N/NC(=O)c2ccccn2)cc1,35,x,7,x,9.5*,x
C=CCn1c(SC(C)C#N)nc2sc(CC)cc2c1=O (stereo not given),10,1,-12,x,11*,0
Cc1cccc(C)c1NC(=O)C1(N(Cc2ccco2)C(=O)c2ccccn2)CCCC1,-18,10,-3,5,1,1
CCOC(=O)C1=NN(c2cccc(C)c2)C2(S1)SC(C(C)=O)=C(C)N2c1ccccc1 (stereo not given),-30,29*,-11,32*,0,0
COc1cccc(NC(=O)CSC2=C(C#N)C(c3ccco3)C3=C(CCCC3=O)N2)c1 (stereo not given),13,-8,3,3,10*,0
O=C1C2=C(NC(=S)NC2c2ccc(Cl)cc2)NC(c2ccc(Cl)cc2)N1c1ccc(Cl)cc1 (stereo not given),32,-7,23,-6,10*,0
COc1ccc(Nc2cc(C(=O)NCc3ccco3)c3ccccc3n2)cc1,0,-1,-10,1,11*,-1
CN1C(=O)c2ccc(C(=O)NCc3ccc4c(c3)OCO4)cc2C1=O,6,8,-17,4,1,0
CC(=O)C1=C(c2ccccc2)N(C(C)=O)n2c(C)nnc2S1,8,4,3,x,-4,0
CN1/C(=C/C2CC(=O)NC2=O)C(C)(C)c2ccccc21 (stereo not given),15,2,8,0,13*,1
Cn1c(Cn2c3ccccc3c3ccccc32)n[nH]c1=S,-2,x,7,x,9.4*,x
CCCCOC(=O)c1cc(=O)[nH]c2ccccc12,-4,9,-21,2,-1,0
Cc1ccc(OCCCn2c(=O)sc3ccccc32)cc1,-27,17,-12,8,2,0
OC(C#CCN1CCCCCC1)(c1ccccc1)c1cccnc1 (stereo not given),-5,x,8,x,3,x
Cc1ccc2cc(CN(CCN3CCCC3)C(=O)Nc3ccc(F)cc3)c(=O)[nH]c2c1C,-55,26*,-29,5,3,0
COc1ccc2c(c1)c(C(=O)N/N=C/c1cn(C)c3ccccc13)c(C)n2C,6,x,-24,x,9.4*,x
N#Cc1ccccc1NC(=O)CSC1=Nc2ccccc2C2CC=NN12 (stereo not given),-8,7,-16,x,9.4*,0
CCC(C)(C)n1nnnc1C(c1ccc(F)cc1)N1CCC(C(N)=O)CC1 (stereo not given),-11,-4,-1,x,-5,0
COC(=O)CNC(c1ccccc1)c1cc(Br)ccc1NC(C)=O (stereo not given),-15,20*,-8,x,-2,0
Cc1nn(CCCC(=O)Nc2c(F)cc(F)cc2Br)c(C)c1[N+](=O)[O-],5,3,-1,x,5,0
Cc1ccc(N(CC(=O)NC(C)(C)C)C(=O)CS(=O)CC(=O)Nc2ccc3c(c2)OCO3)cc1 (stereo not given),-2,9,-11,x,-2,0
